Results from ChEMBL document CHEMBL4689842, “EUbOPEN Chemogenomics Library wave 1” (2021).

Tested on: U2OS
Assay: Multiplex assay against U2OS
Format: toxicity, cell-based
Settings: human
Method in brief: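 Phenotypes for tubulin, mitochondrial mass and membrane permeability are expressed as per cents of healthy-nucleus cells. Cells were stained live at seeding with Hoechst33342, BioTracker Green Microtubule Cytoskeleton Dye, MitoTracker Red and Annexin V Alexa Fluor 680, then imaged after compound addition on a CQ1 microscope at 37°C and 5% CO2. Machine-learning gating in CellPathfinder separated Hoechst high-intensity objects from normal cells, divided normal cells by nuclear state (healthy, pyknosed, fragmented) and divided pyknosed cells into mitotic or apoptotic.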

[1] = 12 h, 1 µM, compound concentration 1 uM, replicate 1
[2] = 12 h, 1 µM, compound concentration 1 uM, replicate 2
[3] = 12 h, 10 µM, compound concentration 10 uM, replicate 1
[4] = 12 h, 10 µM, compound concentration 10 uM, replicate 2
[5] = 24 h, 1 µM, compound concentration 1 uM, replicate 1
[6] = 24 h, 1 µM, compound concentration 1 uM, replicate 2
[7] = 24 h, 10 µM, compound concentration 10 uM, replicate 1
[8] = 24 h, 10 µM, compound concentration 10 uM, replicate 2
[9] = 48 h, 1 µM, compound concentration 1 uM, replicate 1
[10] = 48 h, 1 µM, compound concentration 1 uM, replicate 2
[11] = 48 h, 10 µM, compound concentration 10 uM, replicate 1
[12] = 48 h, 10 µM, compound concentration 10 uM, replicate 2

## Cl.O=C(O)c1cc(-c2ccc(C3CCNCC3)cc2)c2ccc(-c3ccc(C(F)(F)F)cc3)cc2c1
[1]
  Population Apoptotic (%): 25%
  Population Fragmented Nuclei (%): 16%
  Population Healthy Nuclei (%): 67%
  Population Hoechst High Intensity Objects (%): 7%
  Population Membrane Permeable-Phenotype (%): 8%
  Population Mitochondria Different-Phenotype (%): 9%
  Population Mitotic Cells (%): 74%
  Population Normal (%): 92%
  Population Pyknosed Nuclei (%): 16%
  Population Tubulin-Different-Phenotype (%): 15%
  Total Cell Count: 201
[2]
  Population Apoptotic (%): 50%
  Population Fragmented Nuclei (%): 11%
  Population Healthy Nuclei (%): 83%
  Population Hoechst High Intensity Objects (%): 5%
  Population Membrane Permeable-Phenotype (%): 3%
  Population Mitochondria Different-Phenotype (%): 16%
  Population Mitotic Cells (%): 50%
  Population Normal (%): 94%
  Population Pyknosed Nuclei (%): 5%
  Population Tubulin-Different-Phenotype (%): 36%
  Total Cell Count: 60
[3]
  Population Apoptotic (%): 41%
  Population Healthy Nuclei (%): 74%
  Population Hoechst High Intensity Objects (%): 2%
  Population Membrane Permeable-Phenotype (%): 5%
  Population Mitochondria Different-Phenotype (%): 17%
  Population Mitotic Cells (%): 58%
  Population Normal (%): 97%
  Population Pyknosed Nuclei (%): 11%
  Population Tubulin-Different-Phenotype (%): 14%
  Total Cell Count: 181
[4]
  Population Apoptotic (%): 60%
  Population Fragmented Nuclei (%): 14%
  Population Healthy Nuclei (%): 64%
  Population Hoechst High Intensity Objects (%): 14%
  Population Membrane Permeable-Phenotype (%): 10%
  Population Mitochondria Different-Phenotype (%): 13%
  Population Mitotic Cells (%): 40%
  Population Normal (%): 85%
  Population Pyknosed Nuclei (%): 21%
  Population Tubulin-Different-Phenotype (%): 23%
  Total Cell Count: 38
[5]
  Population Apoptotic (%): 35%
  Population Healthy Nuclei (%): 81%
  Population Hoechst High Intensity Objects (%): 7%
  Population Membrane Permeable-Phenotype (%): 3%
  Population Mitotic Cells (%): 64%
  Population Normal (%): 92%
  Population Pyknosed Nuclei (%): 6%
  Population Tubulin-Different-Phenotype (%): 12%
  Total Cell Count: 249
[6]
  Population Apoptotic (%): 20%
  Population Fragmented Nuclei (%): 11%
  Population Healthy Nuclei (%): 79%
  Population Hoechst High Intensity Objects (%): 3%
  Population Membrane Permeable-Phenotype (%): 4%
  Population Mitochondria Different-Phenotype (%): 9%
  Population Mitotic Cells (%): 80%
  Population Normal (%): 96%
  Population Pyknosed Nuclei (%): 9%
  Population Tubulin-Different-Phenotype (%): 30%
  Total Cell Count: 62
[7]
  Population Apoptotic (%): 41%
  Population Fragmented Nuclei (%): 13%
  Population Healthy Nuclei (%): 72%
  Population Hoechst High Intensity Objects (%): 4%
  Population Membrane Permeable-Phenotype (%): 4%
  Population Mitochondria Different-Phenotype (%): 12%
  Population Mitotic Cells (%): 58%
  Population Normal (%): 95%
  Population Pyknosed Nuclei (%): 13%
  Population Tubulin-Different-Phenotype (%): 13%
  Total Cell Count: 227
[8]
  Population Apoptotic (%): 61%
  Population Fragmented Nuclei (%): 17%
  Population Healthy Nuclei (%): 61%
  Population Hoechst High Intensity Objects (%): 8%
  Population Membrane Permeable-Phenotype (%): 7%
  Population Mitochondria Different-Phenotype (%): 5%
  Population Mitotic Cells (%): 38%
  Population Normal (%): 91%
  Population Pyknosed Nuclei (%): 20%
  Population Tubulin-Different-Phenotype (%): 16%
  Total Cell Count: 56
[9]
  Population Apoptotic (%): 17%
  Population Fragmented Nuclei (%): 9%
  Population Healthy Nuclei (%): 81%
  Population Hoechst High Intensity Objects (%): 3%
  Population Membrane Permeable-Phenotype (%): 1%
  Population Mitochondria Different-Phenotype (%): 17%
  Population Mitotic Cells (%): 82%
  Population Normal (%): 96%
  Population Pyknosed Nuclei (%): 9%
  Population Tubulin-Different-Phenotype (%): 12%
  Total Cell Count: 359
[10]
  Population Apoptotic (%): 33%
  Population Fragmented Nuclei (%): 6%
  Population Healthy Nuclei (%): 89%
  Population Hoechst High Intensity Objects (%): 2%
  Population Membrane Permeable-Phenotype (%): 4%
  Population Mitochondria Different-Phenotype (%): 11%
  Population Mitotic Cells (%): 66%
  Population Normal (%): 97%
  Population Pyknosed Nuclei (%): 3%
  Population Tubulin-Different-Phenotype (%): 32%
  Total Cell Count: 95
[11]
  Population Apoptotic (%): 45%
  Population Fragmented Nuclei (%): 12%
  Population Healthy Nuclei (%): 65%
  Population Hoechst High Intensity Objects (%): 5%
  Population Membrane Permeable-Phenotype (%): 5%
  Population Mitochondria Different-Phenotype (%): 7%
  Population Mitotic Cells (%): 54%
  Population Normal (%): 94%
  Population Pyknosed Nuclei (%): 21%
  Population Tubulin-Different-Phenotype (%): 14%
  Total Cell Count: 332
[12]
  Population Apoptotic (%): 75%
  Population Fragmented Nuclei (%): 17%
  Population Healthy Nuclei (%): 66%
  Population Hoechst High Intensity Objects (%): 10%
  Population Membrane Permeable-Phenotype (%): 13%
  Population Mitochondria Different-Phenotype (%): 13%
  Population Mitotic Cells (%): 25%
  Population Normal (%): 89%
  Population Pyknosed Nuclei (%): 16%
  Population Tubulin-Different-Phenotype (%): 21%
  Total Cell Count: 80
